Shown are actives, neighbours in structure and some others; about 11% of the full set was active somewhere.
S1P1 ag-PAM: S1P1 agonists and agonism potentiators, primary screen, cell-based, primary and confirmation screens, CRE-bla reporter; Sphingosine 1-phosphate receptor 1 (Homo sapiens), P21453; S1P1 CRE-bla cells, forskolin, beta-lactamase FRET, potentiator mode; S1P1 agonist co-added at EC20, 2 nM; 100% = saturating reference agonist, 0% = basal; activation, % at 9.5 µM; actives 0.57% (n = 56,000); AID 449, 2006;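 active means activation above a cutoff set at the mean activation of all tested compounds plus 3 SD, cut at about 54% in these data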;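 further: forskolin at 4 µM as EC80 and the EC20 agonist is SEW2871; 100% = SEW2871 at its EC100 plus forskolin at EC80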
M1 agonist: M1 muscarinic receptor agonists, primary screen, CHO-M1 cells, Fluo-4 calcium, agonist mode. Muscarinic acetylcholine receptor M1. Fluo-4 calcium fluorescence; hits give high values. B-score at 10 µM. actives 3% (n = 64,000);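 active means fluorescence rise, raw or as B-score row- and column-corrected plate score, outside the 99.7% band of its plate's samples, either direction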
S1P3 agonist: human S1P3 receptor agonists, primary screen, cell-based, primary and confirmation, NFAT-BLA reporter | Sphingosine 1-phosphate receptor 3 (Homo sapiens), Q99500 | S1P3 NFAT-BLA reporter cells, agonism, FRET ratio; relative to 1 µM S1P, basal subtracted | activation, % at 4.5 µM | actives 0.1% (n = 60,000);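 active means activation above the screen-wide mean plus 3 SD, cut at about 4.5% in these data, passing the limit was not always enough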
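material = human S1P3 NFAT-BLA reporter CHO cells | schedule = 4 h compound at 37 °C, 2 h substrate at RT | measured by = fluorescent BLA substrate, ex 405 nm, em 460/535 nm ratio | controls = 1 µM S1P reference | replication = primary once, confirmation triplicate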
M1 antagonist: antagonists of rat M1 muscarinic receptor. CHO-M1 cells, Fluo-4 calcium, ACh EC80 antagonist mode; hits give low values. AID 628, 2007. actives 3.4% (n = 64,000). Muscarinic acetylcholine receptor M1 (Rattus norvegicus), P08482. B-score at 10 µM;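 active means calcium fluorescence response, raw or row-and-column corrected B-score, differing from the plate sample mean either way at a set confidence level, mostly lower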
Target sequence (P08482 whole entry, looked up): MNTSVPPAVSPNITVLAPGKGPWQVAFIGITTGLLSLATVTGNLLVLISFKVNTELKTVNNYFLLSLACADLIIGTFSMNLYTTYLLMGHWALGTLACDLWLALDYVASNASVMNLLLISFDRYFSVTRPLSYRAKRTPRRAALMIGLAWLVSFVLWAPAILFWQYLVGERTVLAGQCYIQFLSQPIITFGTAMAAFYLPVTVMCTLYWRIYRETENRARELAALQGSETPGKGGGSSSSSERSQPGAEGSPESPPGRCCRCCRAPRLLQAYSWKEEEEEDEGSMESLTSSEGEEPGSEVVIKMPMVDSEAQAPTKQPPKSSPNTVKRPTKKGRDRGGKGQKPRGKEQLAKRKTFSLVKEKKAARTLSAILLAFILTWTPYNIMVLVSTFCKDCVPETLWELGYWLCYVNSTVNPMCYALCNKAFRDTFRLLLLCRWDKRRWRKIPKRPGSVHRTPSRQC
D1 mod: D1 CRE-luciferase signal change, two-sided – cell-based, HEK293 D1, dopamine EC30, D1 allosteric modulator project, primary screen | B-score at 10 µM | actives 5.9% (n = 58,000) | D(1A) dopamine receptor (Homo sapiens), P21728 | dopamine EC30 potentiation; actives deviate in either direction | AID 641, 2007;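 active means luminescence count or its row- and column-corrected plate score outside the 99.7% band of the plate's sample wells, on either side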
D1 PAM confirm: D1 receptor positive allosteric modulators, retest, confirmation, cell-based, HEK293 D1, CRE-luciferase, duplicate; dopamine EC30 potentiation; hits give high values; AID 642, 2007; luminescence at 10 µM; actives 88% (n = 2,200); shares compounds with D1 mod;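 active means luminescence in either of two replicates above the same-plate mean plus 3 SD of the low-dose dopamine control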
D1 no dopamine: D1 receptor agonism without dopamine, confirmation, mechanism study for D1 allosteric modulator project, cell-based, HEK293 D1, CRE-luciferase, secondary assay 1. shares compounds with D1 mod. luminescence, no dopamine; hits give high values. luminescence at 10 µM. actives 0.8% (n = 1,900). AID 646, 2007; in the data active means luminescence above about 3900
Isoprot counter: isoproterenol response counter-screen activity for D1 modulators; shares compounds with D1 mod; HEK293 D1 CRE-luciferase, isoproterenol EC30 counter-screen; calls only at 10 µM; actives 63% (n = 2,200);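 active means luminescence in either replicate above plate mean of wells with a partly effective reference agonist dose plus 3 SD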;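 further: isoproterenol raises cAMP through native beta-adrenoceptor Gs so signal bypasses D1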
The depositor's hits bear a star; i = inactive; . = no result shown; + = active, no number.

SMILES | S1P1 ag-PAM | M1 agonist | S1P3 agonist | M1 antagonist | D1 mod | D1 PAM confirm | D1 no dopamine | Isoprot counter
CC(C)CCn1c(SCc2ccc(Cl)cc2)nc2c1c(=O)[nH]c(=O)n2C | -39 | 0.4 | 0 | 0.0019 | 14* | 13248* | . | +
COc1ccc(-c2cc(C(F)(F)F)nc(SCC(=O)N3CCOCC3)n2)cc1OC | -41 | 1.9 | 1 | -0.75 | 23* | 16556* | 1792 | +
CC(=O)c1cc(C#N)c(SCc2ccncc2)nc1C | -10 | -1.9 | -6 | -0.49 | 5.6* | 8540* | 1916 | i
CCCCC(c1nnnn1Cc1ccco1)N1CCN(C(=O)c2ccco2)CC1 (stereo not given) | -20 | -0.7 | -1 | 0.19 | -0.58 | . | . | .
COC(=O)c1ccc(NC(=O)CSc2nnc(CNc3ccc(F)cc3)n2C)cc1 | -5 | 1.6 | -1 | -1 | 0.13 | . | . | .
COC(=O)Nc1c(-c2ccccc2)nc2ccc(C)cn12 | 7 | 0.14 | -1 | 0.15 | 3.1* | 6300 | 1728 | i
COc1nc(N2CCCC2)nc(-n2cc(-c3ccccc3)nn2)n1 | 6 | 0.7 | -1 | 0.22 | -0.035 | . | . | .
CCCOc1cc(C)c(S(=O)(=O)n2ccc(C)n2)cc1C | 29 | 0.26 | 0 | 0.21 | 0.0039 | . | . | .
CCOc1ccc(S(=O)(=O)Nc2cc(OC)ccc2OC)cc1 | 11 | 0.36 | -1 | -0.87 | 4.5* | 11952* | 1748 | +
Cc1ccc(-c2cc(C(F)F)nc(NCc3cccnc3)n2)cc1 | . | -0.46 | . | 0.64 | 13* | 16464* | . | +
COc1ccc(CNc2oc(-c3ccccc3)nc2C#N)cc1 | -4 | -1.7 | 0 | 0.83 | 10* | 18596* | 1724 | +
CCOC(=O)N1CCN(C(=O)CN(c2ccc(Oc3ccccc3)cc2)S(C)(=O)=O)CC1 | . | -1.9 | . | -0.18 | . | . | . | .
CCNc1nc(NC(C)C)nc(N(C#N)CCOc2ccc(Cl)cc2Cl)n1 | -4 | -0.66 | 0 | -0.45 | 3.2* | 11108* | 1056 | +
CCCn1c(-c2ccc(OC)cc2)nc2nc3ccccc3nc21 | -22 | -0.16 | 1 | -0.92 | -0.13 | . | . | .
CCCCc1ccc(C2C(C#N)=C(N)SC(N)=C2C#N)s1 | 54 | -1.8 | 0 | -1.1 | 2.5 | . | . | .
CCC(=O)c1ccc(OCC(O)Cn2cnc3ccccc32)cc1 (stereo not given) | 6 | -1.6 | -1 | -0.013 | . | . | . | .
O=C(COc1ccccc1)Nc1ccccc1N1CCCCC1 | -29 | 0.4 | 0 | 0.17 | 3.4* | 5352 | . | i
COC(=O)c1sc(NC(=O)CSc2nc3cccnc3n2C2CCCCC2)nc1C | -12 | -0.44 | 0 | 0.49 | 9.5* | 10416* | 1456 | +
COc1ccc(N2CCN(C(=O)c3ccc(CS(=O)(=O)c4ccc(OC)cc4)o3)CC2)cc1 | 10 | 0.25 | 0 | -1.4 | 0.16 | . | . | .
Cn1c(=O)[nH]c(=O)c2[nH]c(N(Cc3ccccc3)Cc3ccccc3)nc21 | -56 | -0.24 | 1 | -0.3 | 8.4* | 16252* | . | +
CCOc1ccccc1-n1c(SCC(=O)Nc2ccc(CC)cc2)nc2n[nH]c(C)c2c1=N | -33 | -0.66 | 4 | -0.32 | 2* | 7472 | 1852 | i
O=C(Oc1nsnc1N1CCCCC1)N1CCOCC1 | 9 | 0.017 | -1 | 0.56 | -0.2 | . | . | .
